For assay [1], the system named is NCI-H460. The experiment in a line: Cytotoxicity against human NCI-H460 cells after 48 hrs by resazurin dye assay. Type of assay: functional, cell-based. The following applies: NCI-H460, 48 h. In outline:
(§1)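 Cells were seeded in the supplier-recommended growth medium and grown 24 h at 37 °C/5% CO2, with density set per line to give a linear signal. Compound exposure was 48 h in total. Resazurin (0.2 mg/mL in DPBS) was added for the final 3 h, and fluorescence was read at 590 nm. Data were expressed as % efficacy against non-treated cells and cell-free blanks on each plate. EC50 came from non-linear regression.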
(Alamar Blue is a resazurin reagent that responds to reducing activity.)

Assay [2] concerns SK-OV-3. The assay is described as follows: Cytotoxicity against human SKOV3 cells after 48 hrs by resazurin dye assay. In kind it is functional, cell-based. The following applies: SK-OV-3, 48 h. In outline: as §1
Assay [3] in a line: Cytotoxicity against human KB/HeLa cells after 48 hrs by resazurin dye assay. In kind it is functional, cell-based. In outline: as §1
For assay [4], the system named is SK-OV-3. The assay is described as follows: Cytotoxicity against human SKOV3 cells at 31.6 uM after 48 hrs by resazurin dye assay. In kind it is functional. The following applies: SK-OV-3, 48 h.

Usually EC50 stands for the midpoint of the concentration-response curve. The inhibition is the change of the read-out against control, counted positive when it falls. Lower therefore signals little suppression.

Turning to `O=C1C(=O)c2c(nc3ccccn23)-c2ccncc21`, the values for the EC50 in assay [1], in assay [2] and in assay [3] were 242 nM, 498 nM and 244 nM, respectively.

With `O=C1C(=O)c2c(nc3ccc(Cl)cn23)-c2ccncc21`, the EC50 in assay [1] is 342 nM; in assay [2], 525 nM; in assay [3] it was 394 nM.

For `O=C1/C(=N\OCCO)c2cnccc2-c2nc3ccccn3c21`, the EC50 in assay [1] turned out to be 521 nM; in assay [2], 2060 nM; in assay [3], 532 nM.

For `CN(C)CCO/N=C1\C(=O)c2c(nc3ccccn23)-c2ccncc21`, the EC50 was 414 nM in assay [1], 931 nM in assay [2] and 406 nM in assay [3].

`CN(C)CCN(C)c1cc2c(cn1)C(=O)C(=O)c1c-2nc2ccc(Cl)cn12` registered an inhibition at 31.6 µM in assay [4] of under 30%. The EC50 in assay [1] stood at 2140 nM; in assay [3] it was 2800 nM.

In the case of `O=C1C(=O)c2c(nc3ccccn23)-c2cnccc21`, the EC50 in assay [1] stood at 620 nM; in assay [2] it was 1220 nM; in assay [3] it was 917 nM.

With `O=C1/C(=N\OCCO)c2ccncc2-c2nc3ccccn3c21`, the values for the EC50 in assay [1], in assay [2] and in assay [3] were 3880 nM, 14700 nM and 4350 nM, respectively.

With `CN(C)CCO/N=C1\C(=O)c2c(nc3ccccn23)-c2cnccc21`, the results for the EC50 in assay [1], in assay [2] and in assay [3] were 2670 nM, 2930 nM and 6150 nM, respectively.

Consider `O=C1C(=O)c2c(nc3ccccn23)-c2ncncc21`, for which the figures for the EC50 in assay [1], in assay [2] and in assay [3] were 337 nM, 283 nM and 145 nM, respectively.

For `COc1cccc2c1C(=O)c1c(O)c3c(c(O)c1C2=O)C[C@@](O)(C(=O)CO)C[C@@H]3O[C@H]1C[C@H](N)[C@H](O)[C@H](C)O1` [DOXORUBICIN], the values for the EC50 in assay [1], in assay [2] and in assay [3] were 40 nM, 290 nM and 250 nM, respectively.

Take `O=C1c2c(O)ccc(O)c2C(=O)c2c(NCCNCCO)ccc(NCCNCCO)c21` [MITOXANTRONE]: the EC50 came out at 30 nM in assay [1] and 420 nM in assay [3].

For the origin of these results see ChEMBL document CHEMBL2424651, “Synthesis and antiproliferative activity of new cytotoxic tri- and tetraazabenzo[3,2-a]fluorene-5,6-dione derivatives” (Bioorg Med Chem Lett, 2013).
